# Reference: ChEMBL document CHEMBL4819122, “Novel 4-(piperazin-1-yl)quinolin-2(1H)-one bearing thiazoles with antiproliferative activity through VEGFR-2-TK inhibition” (Bioorg Med Chem, 2021)
# Calls of active or inactive are those of the source. No cut-off for these calls is given here.
# How the values were obtained:
# [1] = tested on: OVCAR-8; assay: Cytotoxicity against human OVCAR-8 assessed as growth inhibition at 10 uM by NCI protocol relative to control; type: functional; details: read-out: GI
# In short: (§1)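 Run by NCI as a single-dose screen at 10 μM across the sixty-cell-line panel, which covers nine human tumour tissue types. The read-out is percent growth inhibition of treated cells relative to untreated cells.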
# [2] = tested on: CAKI-1; assay: Cytotoxicity against human Caki1 assessed as growth inhibition at 10 uM by NCI protocol relative to control; type: functional; details: read-out: GI; in short: as §1
# [3] = tested on: UACC-62; assay: Cytotoxicity against human UACC-62 assessed as growth inhibition at 10 uM by NCI protocol relative to control; type: functional; details: read-out: GI
# In short: (§2)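 Run by the NCI under its standard protocol: one dose of 10 μM against a sixty-line panel from nine human tumour tissues. Result given as percent growth inhibition of treated cells relative to untreated cells.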
# [4] = tested on: U-251; assay: Cytotoxicity against human U251 assessed as growth inhibition at 10 uM by NCI protocol relative to control; type: functional; details: read-out: GI; in short: as §2
# [5] = tested on: OVCAR-4; assay: Cytotoxicity against human OVCAR-4 assessed as growth inhibition at 10 uM by NCI protocol relative to control; type: functional; details: read-out: GI; in short: as §1
# [6] = tested on: M14; assay: Cytotoxicity against human M14 assessed as growth inhibition at 10 uM by NCI protocol relative to control; type: functional; details: read-out: GI; in short: as §1
# [7] = tested on: SK-MEL-28; assay: Cytotoxicity against human SK-MEL-28 assessed as growth inhibition at 10 uM by NCI protocol relative to control; type: functional; details: read-out: GI; in short: as §1
# [8] = tested on: 786-0; assay: Cytotoxicity against human 786-0 assessed as growth inhibition at 10 uM by NCI protocol relative to control; type: functional; details: read-out: GI; in short: as §1
# [9] = tested on: NCI/ADR-RES; assay: Cytotoxicity against human NCl/ADR-RES assessed as growth inhibition at 10 uM by NCI protocol relative to control; type: functional; details: read-out: GI; in short: as §1
# [10] = tested on: MDA-MB-435; assay: Cytotoxicity against human MDA-MB-435 assessed as growth inhibition at 10 uM by NCI protocol relative to control; type: functional, cell-based; in short: as §1
# [11] = tested on: SF-295; assay: Cytotoxicity against human SF-295 assessed as growth inhibition at 10 uM by NCI protocol relative to control; type: functional; details: read-out: GI; in short: as §1
# [12] = tested on: OVCAR-3; assay: Cytotoxicity against human OVCAR-3 assessed as growth inhibition at 10 uM by NCI protocol relative to control; type: functional; details: read-out: GI; in short: as §1
# [13] = tested on: HL-60; assay: Cytotoxicity against human HL60 assessed as growth inhibition at 10 uM by NCI protocol relative to control; type: functional; details: read-out: GI; in short: as §1
# [14] = tested on: NCI-H460; assay: Cytotoxicity against human NCI-H460 assessed as growth inhibition at 10 uM by NCI protocol relative to control; type: functional; details: read-out: GI; in short: as §1
# [15] = tested on: HCT-116; assay: Cytotoxicity against human HCT-116 assessed as growth inhibition at 10 uM by NCI protocol relative to control; type: functional; details: read-out: GI; in short: as §1
# [16] = tested on: BT-549; assay: Cytotoxicity against human BT-549 assessed as growth inhibition at 10 uM by NCI protocol relative to control; type: functional; details: read-out: GI; in short: as §1
# [17] = tested on: SW-620; assay: Cytotoxicity against human SW-620 assessed as growth inhibition at 10 uM by NCI protocol relative to control; type: functional; details: read-out: GI; in short: as §2
# [18] = tested on: ACHN; assay: Cytotoxicity against human ACHN assessed as growth inhibition at 10 uM by NCI protocol relative to control; type: functional; details: read-out: GI; in short: as §1
# [19] = tested on: NCI-H522; assay: Cytotoxicity against human NCI-H522 assessed as growth inhibition at 10 uM by NCI protocol relative to control; type: functional; details: read-out: GI; in short: as §1
# [20] = tested on: NCI-H226; assay: Cytotoxicity against human NCI-H226 assessed as growth inhibition at 10 uM by NCI protocol relative to control; type: functional; details: read-out: GI; in short: as §1
# [21] = tested on: PC-3; assay: Cytotoxicity against human PC3 assessed as growth inhibition at 10 uM by NCI protocol relative to control; type: functional; details: read-out: GI; in short: as §1
# [22] = tested on: SR; assay: Cytotoxicity against human SR assessed as growth inhibition at 10 uM by NCI protocol relative to control; type: functional; details: read-out: GI; in short: as §2
# [23] = tested on: SF-539; assay: Cytotoxicity against human […] assessed as growth inhibition at 10 uM by NCI protocol relative to control; type: functional; details: read-out: GI; in short: as §1
# [24] = tested on: SNB-75; assay: Cytotoxicity against human SNB-75 assessed as growth inhibition at 10 uM by NCI protocol relative to control; type: functional; details: read-out: GI; in short: as §2
# [25] = tested on: NCI-H322M; assay: Cytotoxicity against human NCI-H322M assessed as growth inhibition at 10 uM by NCI protocol relative to control; type: functional; details: read-out: GI; in short: as §1
# [26] = tested on: CCRF-CEM; assay: Cytotoxicity against human CCRF-CEM assessed as growth inhibition at 10 uM by NCI protocol relative to control; type: functional; details: read-out: GI; in short: as §1
# [27] = tested on: HT-29; assay: Cytotoxicity against human HT29 assessed as growth inhibition at 10 uM by NCI protocol relative to control; type: functional; details: read-out: GI; in short: as §1
# [28] = tested on: A549; assay: Cytotoxicity against human A549 assessed as growth inhibition at 10 uM by NCI protocol relative to control; type: functional; details: read-out: GI; in short: as §1
# [29] = tested on: MOLT-4; assay: Cytotoxicity against human MOLT-4 assessed as growth inhibition at 10 uM by NCI protocol relative to control; type: functional; details: read-out: GI; in short: as §1
# [30] = tested on: EKVX; assay: Cytotoxicity against human EKVX assessed as growth inhibition at 10 uM by NCI protocol relative to control; type: functional; details: read-out: GI; in short: as §1
# [31] = tested on: K562; assay: Cytotoxicity against human K-562 assessed as growth inhibition at 10 uM by NCI protocol relative to control; type: functional; details: read-out: GI; in short: as §1
# [32] = tested on: UACC-257; assay: Cytotoxicity against human UACC-257 assessed as growth inhibition at 10 uM by NCI protocol relative to control; type: functional; details: read-out: GI; in short: as §2
# [33] = tested on: IGROV-1; assay: Cytotoxicity against human IGROVI assessed as growth inhibition at 10 uM by NCI protocol relative to control; type: functional; details: read-out: GI; in short: as §1
# [34] = tested on: KM12; assay: Cytotoxicity against human KM12 assessed as growth inhibition at 10 uM by NCI protocol relative to control; type: functional; details: read-out: GI; in short: as §1
# [35] = tested on: NCI-H23; assay: Cytotoxicity against human NCI-H23 assessed as growth inhibition at 10 uM by NCI protocol relative to control; type: functional; details: read-out: GI; in short: as §1
# [36] = tested on: HCT-15; assay: Cytotoxicity against human HCT-15 assessed as growth inhibition at 10 uM by NCI protocol relative to control; type: functional; details: read-out: GI; in short: as §1
# [37] = tested on: DU-145; assay: Cytotoxicity against human DU-145 assessed as growth inhibition at 10 uM by NCI protocol relative to control; type: functional; details: read-out: GI; in short: as §1
# [38] = tested on: Malme-3M; assay: Cytotoxicity against human MALME-3M assessed as growth inhibition at 10 uM by NCI protocol relative to control; type: functional; details: read-out: GI; in short: as §1
# [39] = tested on: MCF7; assay: Cytotoxicity against human MCF7 assessed as growth inhibition at 10 uM by NCI protocol relative to control; type: functional; details: read-out: GI; in short: as §1
# [40] = tested on: RPMI-8226; assay: Cytotoxicity against human RPMI-8226 assessed as growth inhibition at 10 uM by NCI protocol relative to control; type: functional; details: read-out: GI; in short: as §1
# [41] = tested on: UO-31; assay: Cytotoxicity against human UO31 assessed as growth inhibition at 10 uM by NCI protocol relative to control; type: functional; details: read-out: GI; in short: as §2
# [42] = tested on: SK-MEL-5; assay: Cytotoxicity against human SK-MEL-5 assessed as growth inhibition at 10 uM by NCI protocol relative to control; type: functional; details: read-out: GI; in short: as §1
compound,measurement,setting,value
O=C(CN1CCN(c2cc(=O)n(-c3ccccc3)c3ccccc23)CC1)Nc1nc(-c2ccc(Cl)cc2)cs1,inhibition of growth at 10 µM,[1],40.6%
same,inhibition of growth at 10 µM,[2],50.4%
same,inhibition of growth at 10 µM,[3],38.5%
same,inhibition of growth at 10 µM,[4],36.2%
same,inhibition of growth at 10 µM,[5],80.3%
same,inhibition of growth at 10 µM,[6],50.2%
same,inhibition of growth at 10 µM,[7],30.8%
same,inhibition of growth at 10 µM,[8],32.4%
same,inhibition of growth at 10 µM,[9],45.1%
same,growth inhibition (GI),[10],inactive
same,inhibition of growth at 10 µM,[11],37.4%
same,inhibition of growth at 10 µM,[12],32.9%
same,inhibition of growth at 10 µM,[13],73.8%
same,inhibition of growth at 10 µM,[14],45.2%
same,inhibition of growth at 10 µM,[15],64.2%
same,inhibition of growth at 10 µM,[16],53.5%
same,inhibition of growth at 10 µM,[17],25.7%
same,inhibition of growth at 10 µM,[18],44.9%
same,inhibition of growth at 10 µM,[19],43.7%
same,inhibition of growth at 10 µM,[20],52.6%
same,inhibition of growth at 10 µM,[21],65%
same,inhibition of growth at 10 µM,[22],43.2%
same,inhibition of growth at 10 µM,[23],23.9%
same,inhibition of growth at 10 µM,[24],32.5%
same,inhibition of growth at 10 µM,[25],10.9%
same,inhibition of growth at 10 µM,[26],49.3%
same,inhibition of growth at 10 µM,[27],36.2%
same,inhibition of growth at 10 µM,[28],47.4%
same,inhibition of growth at 10 µM,[29],71%
same,inhibition of growth at 10 µM,[30],57.3%
same,inhibition of growth at 10 µM,[31],75.8%
same,inhibition of growth at 10 µM,[32],72%
same,inhibition of growth at 10 µM,[33],34.5%
same,inhibition of growth at 10 µM,[34],35.3%
same,inhibition of growth at 10 µM,[35],50.2%
same,inhibition of growth at 10 µM,[36],60.3%
same,inhibition of growth at 10 µM,[37],38.4%
same,inhibition of growth at 10 µM,[38],44.9%
same,inhibition of growth at 10 µM,[39],79.9%
same,inhibition of growth at 10 µM,[40],63.3%
same,inhibition of growth at 10 µM,[41],70.5%
same,inhibition of growth at 10 µM,[42],94.9%
